A short description of data set [1]: Cytotoxicity in human FOB on drug treated bone allograft assessed as morphological changes after 48 hrs by propidium iodide staining. In short, it runs like this:
(§1)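 Cortical allograft pieces (1 × 1 cm; 70% ethanol, PBS and medium rinses, 10 min UV) seeded with 1 ml of 50,000 cells/ml hFOB in DMEM-F-12 with 10% FBS; after 48 h fixed (4% paraformaldehyde), permeabilized (0.1% Triton X-100), stained with Alexa 488-phalloidin and propidium iodide 30 min RT, imaged by confocal microscopy.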

The test system of data set [2] is Staphylococcus aureus. Put plainly: Antibacterial activity against Staphylococcus aureus Xen36 infected in drug treated human morselized bone allograft assessed as inhibition of biofilm formation after 12 hrs by confocal laser scanning microscopy. The format is functional, organism-based. In short, it runs like this: (§2)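 Allograft morsels challenged with S. aureus (1 ml, 1 × 10^4 CFU/ml) in TSB at 37°C without agitation for 5 or 12 h, washed three times in PBS, stained with Live/Dead BacLight (20 min, RT), imaged by confocal laser scanning microscopy with Z-plane optical sectioning and reconstruction.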

Data set [3] is described as follows: Cytotoxicity in human FOB on drug treated bone allograft assessed as increase of protein level after 3 days. Particulars: 72 h. The procedure, abridged: (§3)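 hFOB cells cultured on sterilized flat cortical allograft in DMEM-F-12 with 10% FBS for 1 or 3 days, lysed with M-PER buffer 30 min with shaking; total protein by Bradford assay as index of adhesion and proliferation; at least three experiments, means ± standard errors.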

Data set [4] is described as follows: Stability of the human bone graft-bound drug in dulbecco modified eagle medium after 7 days by immunofluorescent staining. The format is ADME. The settings on record: 168 h. In short, it runs like this:
(§4)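 About 10 mg modified allograft held 7 days at 37°C in 1 ml water, PBS, DMEM-F-12 with 10% FBS, or S. aureus in TSB (bacteria removed by 30 min sonication in 1% SDS), or kept dry in air; then PBS-washed, blocked in 10% FBS/PBS 1 h, rabbit anti-VAN IgG 1:500 at 4°C 12 h, Alexa Fluor 488 anti-rabbit 1:1,000 RT 1 h, viewed by epifluorescence.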

The test system of data set [5] is Staphylococcus aureus. Put plainly: Antibacterial activity against Staphylococcus aureus Xen36 infected in drug treated human morselized bone allograft assessed as reduction of bacterial count after 12 hrs followed by additional 4 hrs in presence of 10 ug/ml of drug by colony counting. It is filed as functional, organism-based. In short, it runs like this:
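Control or modified allograft incubated with S. aureus (1 ml, 10^4 CFU/ml) in TSB 12 h, either with 10 μg/ml solution VAN added alongside inoculum, or washed, transferred and given 4 h in TSB with 10 μg/ml VAN; after 16 h total, washed, adherent bacteria sonicated off, plated and counted, expressed as % of control per condition.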

The nature of data set [6]: Stability of the human bone graft-bound drug in phosphate buffer saline after 7 days by immunofluorescent staining. The format is ADME. Particulars: 168 h. The procedure, abridged: as §4
The subject of data set [7] is Staphylococcus aureus. Put plainly: Antibacterial activity against Staphylococcus aureus Xen36 infected in drug treated human morselized bone allograft assessed as inhibition of biofilm formation after 6 hrs by scanning electron microscopy. The format is functional, organism-based. In short, it runs like this: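 Allograft morsels exposed to S. aureus in TSB for 6 h, then examined by scanning electron microscopy at low magnification, ×1,500 and ×4,000 for adherent bacteria and biofilm.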

The subject of data set [8] is Staphylococcus aureus. The data set is described as follows: Antibacterial activity against Staphylococcus aureus Xen36 infected in drug treated human morselized bone allograft assessed as inhibition of biofilm formation after 5 hrs by confocal laser scanning microscopy. The format is functional, organism-based. The procedure, abridged: as §2
A short description of data set [9]: Stability of the human bone graft-bound drug in water after 7 days by immunofluorescent staining. The format is ADME. Particulars: 168 h. In short, it runs like this: as §4
Data set [10] is described as follows: Cytotoxicity in human FOB on drug treated bone allograft assessed as changes on cytoskeletal architecture after 48 hrs by propidium iodide staining. In short, it runs like this:
as §1

Data set [11] is filed under the species Homo sapiens. The data set is described as follows: Binding affinity to human morselized allograft bone by immunohistochemical analysis. In short, it runs like this:
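Human cancellous/cortical bone granules (0.5–2.0 mm), EDTA-treated, with covalently coupled VAN and washed until eluent gave no S. aureus disk-diffusion inhibition. PBS-washed ×3, blocked 1 h in 10% FBS/PBS, rabbit anti-VAN IgG (1:500) 12 h at 4°C, Alexa 488 anti-rabbit (1:1,000) 1 h RT, epifluorescence read-out. Uncoupled bone as control.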

Data set [12] can be described thus: Cytotoxicity in human FOB on drug treated bone allograft assessed as increase of protein level after 1 day. Particulars: 24 h. In short, it runs like this:
as §3

Data set [13] in a line: Stability of the human bone graft-bound drug 7 days after incubation with Staphylococcus aureus in trypticase soy broth by immunofluorescent staining. It is filed as ADME. The settings on record: 168 h. In short, it runs like this: as §4
The nature of data set [14]: Cytotoxicity in human FOB on drug treated bone allograft assessed as release of lactate dehydrogenase after 3 days. The settings on record: 72 h. The procedure, abridged: (§5)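 hFOB cells grown on flat cortical allograft 1 or 3 days; LDH released into medium measured with Tox-7 kit, given as percentage of released over total cellular LDH, normalized to day 1 controls; at least three experiments, means ± standard errors.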

Data set [15] can be described thus: Cytotoxicity in human FOB on drug treated bone allograft assessed as release of lactate dehydrogenase after 1 day. Particulars: 24 h. In short, it runs like this:
as §5

A short description of data set [16]: Stability of the human bone graft-bound drug in air after 7 days by immunofluorescent staining. The format is ADME. Particulars: 168 h. In short, it runs like this: as §4
In data set [17] the test system is Escherichia coli. Put plainly: Antibacterial activity against Escherichia coli DH5[alpha] infected in drug treated human morselized bone allograft assessed as reduction of bacterial count after up to 12 hrs by colony counting. The format is functional, organism-based. In short, it runs like this: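 Sterilized allograft granules (0.5–2.0 mm, human cancellous/cortical) incubated without agitation at 37°C in TSB with 1 ml of 1 × 10^4 CFU/ml bacteria (overnight TSB culture, 250 rpm, 37°C) for 2, 5, 8 or 12 h; washed three times with PBS, three more times, sonicated 5 min in 0.3% Tween 80/PBS, serially diluted, plated on Petrifilms and colonies counted; S. aureus shown as % of control per time point.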

The source made the active and inactive calls. No cut-off for these calls is given here.

For the molecule `CN[C@H](CC(C)C)C(=O)N[C@H]1C(=O)N[C@@H](CC(N)=O)C(=O)N[C@H]2C(=O)N[C@H]3C(=O)N[C@H](C(=O)N[C@H](C(=O)O)c4cc(O)cc(O)c4-c4cc3ccc4O)[C@H](O)c3ccc(c(Cl)c3)Oc3cc2cc(c3O[C@@H]2O[C@H](CO)[C@@H](O)[C@H](O)[C@H]2O[C@H]2C[C@](C)(N)[C@H](O)[C@H](C)O2)Oc2ccc(cc2Cl)[C@H]1O` [VANCOMYCIN], the Activity result is “Non-toxic” in data set [1]; “Non-toxic” in [3]; “Non-toxic” in data set [10]; “Toxic” in data set [12]; “Non-toxic” in data set [14]; “Non-toxic” in data set [15]. Moreover, the result in data set [2], in data set [5], in [7], in [8] and in data set [11] was Active. The Stability result in data set [4], in data set [6], in data set [9], in data set [13] and in data set [16] was “Stable” each time. Also, the outcome in [17] was inactive.

Source of the values: ChEMBL document CHEMBL1687840, “Vancomycin bonded to bone grafts prevents bacterial colonization” (Antimicrob Agents Chemother, 2011).
